From ChEMBL document CHEMBL1128227, “Cosalane analogues with enhanced potencies as inhibitors of HIV-1 protease and integrase” (J Med Chem, 1995)
pIC50: −log10 of the molar value.

Columns and labels:
CCRF-CEM = assay: Cytotoxical effect against CEM cell lines was determined by reduction of cellular viability. data represent mean value of at least two separate experiments.; assay type: functional; conditions: Homo sapiens
Procedure, shortened: (§1)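 Compounds tested as ammonium salts. Cytotoxicity in CEM-SS, MT-4 or PBL cultures taken from the reduction in cellular viability. Values are means of at least two separate experiments.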

HEL [1] = assay: Anti viral activity against HEL cytotoxicity by minimum cytotoxic concentration that causes a microscopically detectable alteration of normal cell morphology after 2 day of treatment.; assay type: functional; conditions: Homo sapiens, 48 h
HEL [2] = assay: Antiviral activity was determined against (Herpes simplex virus -2) by concentration required to reduce virus induced cytopathogenicity by 50%.; assay type: functional, cell-based; conditions: Homo sapiens
HEL [3] = assay: Antiviral activity was determined against Herpes simplex virus -1 TK- in HEL cells by measuring concentration required to reduce virus induced cytopathogenicity by 50%.; assay type: functional, cell-based; conditions: Homo sapiens
HEL [4] = assay: Antiviral activity was determined against Herpes simplex virus -1 TK-/TK+ in HEL cells by measuring concentration required to reduce virus induced cytopathogenicity by 50%.; assay type: functional, cell-based; conditions: Homo sapiens
HEL [5] = assay: Antiviral activity was determined against Herpes simplex virus -1 in HEL cells by measuring concentration required to reduce virus induced cytopathogenicity by 50%.; assay type: functional, cell-based; conditions: Homo sapiens
HEL [6] = assay: Antiviral activity was determined against Human cytomegalovirus (strain Davis) in HEL cells by measuring concentration required to reduce virus induced cytopathogenicity by 50%.; assay type: functional, cell-based
HEL [7] = assay: Antiviral activity was determined against Vaccinia virus in HEL cells by measuring concentration required to reduce virus induced cytopathogenicity by 50%.; assay type: functional, cell-based; conditions: Homo sapiens
HEL [8] = assay: Antiviral activity was determined against Vesicular stomatitis virus in HEL cells by measuring concentration required to reduce virus induced cytopathogenicity by 50%.; assay type: functional, cell-based; conditions: Homo sapiens
HeLa [9] = assay: Anti viral activity against HeLa cytotoxicity by minimum cytotoxic concentration that causes a microscopically detectable alteration of normal cell morphology after 2 day of treatment.; assay type: functional; conditions: Homo sapiens, 48 h
HeLa [10] = assay: Antiviral activity was determined against Respiratory syncytial virus(strain Long) in HeLa cells by measuring concentration required to reduce virus induced cytopathogenicity by 50%.; assay type: functional, cell-based; conditions: Homo sapiens
Procedure, shortened: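 RSV cytopathicity in HeLa cells. Compound added immediately after virus infection and left in the culture. Virus-induced cytopathogenicity scored at day 5 post-infection. IC50 in μg/mL.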

[11] = molecular target: Human immunodeficiency virus type 1 integrase (Human immunodeficiency virus 1, UniProt Q7ZJM1); assay: Inhibition of HIV -1 Integrase
Procedure, shortened: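 Purified HIV-1 integrase. 3'-processing and strand-transfer (integration) activities were measured with synthetic double-stranded oligonucleotides mimicking viral DNA ends. Compounds tested as ammonium salts. Values are means of at least two experiments.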

MOLT-4 [12] = assay: Gaint cell formation between HIV-1 (HTLV-IIIB) infected HUT-78 cells and uninfected MOLT-4(clone-8)cells; assay type: functional, cell-based; conditions: Homo sapiens
Procedure, shortened: (§2)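 Syncytium assay: HUT-78 cells persistently infected with HIV-1 (HTLV-IIIB) or HIV-2 (LAV-2ROD) were co-cultured with uninfected MOLT-4 (clone 8) cells, and giant-cell formation was scored. Compounds tested as ammonium salts. Values are means of at least two experiments.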

MOLT-4 [13] = assay: Gaint cell formation between HIV-2 (LAV-2 rod) infected HUT-78 cells and uninfected MOLT-4(clone-8)cells; assay type: functional, cell-based; conditions: Homo sapiens; procedure, shortened: as §2
MT4 [14] = assay: Cytotoxical effect against MT-4 cell lines was determined by reduction of cellular viability. data represent mean value of at least two separate experiments.; assay type: functional; conditions: Homo sapiens; procedure, shortened: as §1
MT4 [15] = assay: Viral cytopathicity against HIV -2 (LAV-2 rod)strain determined in MT-4 cells; assay type: functional, cell-based; conditions: Homo sapiens
MT4 [16] = assay: Viral cytopathicity against HIV -I (HTLV-IIIb) strain determined in MT-4 cells; assay type: functional, cell-based; conditions: Homo sapiens
MDCK [17] = assay: Anti viral activity against MDCK cytotoxicity by minimum cytotoxic concentration that causes a microscopically detectable alteration of normal cell morphology after 2 day of treatment.; assay type: functional; conditions: Canis lupus familiaris, 48 h
MDCK [18] = assay: Antiviral activity was determined against Influenza virus A(strain Ishikawa) in MDCK cells by measuring concentration required to reduce virus induced cytopathogenicity by 50%.; assay type: functional, cell-based; conditions: Canis lupus familiaris
Procedure, shortened: (§3)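 Tested in MDCK cells, with compound applied right after infection and left on. Cytopathic effect of influenza A (Ishikawa) or B (Singapore) was read at day 5 pi. IC50 is the concentration halving cytopathogenicity, in µg/mL.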

MDCK [19] = assay: Antiviral activity was determined against Influenza virus B(strain Singapore) MDCK cells by measuring concentration required to reduce virus induced cytopathogenicity by 50%.; assay type: functional, cell-based; conditions: Canis lupus familiaris; procedure, shortened: as §3
Homo sapiens [20] = species on record: Homo sapiens; assay: Cytotoxical effect against PBL cell lines was determined by reduction of cellular viability. data represent mean value of at least two separate experiments.; assay type: functional; procedure, shortened: as §1
[21] = molecular target: Human immunodeficiency virus type 1 protease (Human immunodeficiency virus 1, UniProt Q72874); assay: Inhibition of HIV -1 protease
Procedure, shortened: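 Purified HIV-1 protease with the peptide substrate Ala-Ser-Glu-Asn-Tyr-Pro-Ile-Val-Glu-amide. Cleavage quantified by reverse-phase HPLC. Compounds tested as ammonium salts. Values are means of at least two experiments.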

Homo sapiens [22] = species on record: Homo sapiens; assay: Inhibition of p24 production in Peripheral blood lymphocytes; assay type: functional, organism-based
Procedure, shortened: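 Phytohemagglutinin-stimulated peripheral blood lymphocytes infected with HIV-1 WUJO. Read-out is virion-associated p24 production. Compounds tested as ammonium salts. Values are means of at least two experiments.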

Vero [23] = assay: Anti viral activity against Vero cellular cytotoxicity by minimum cytotoxic concentration that causes a microscopically detectable alteration of normal cell morphology after 2 day of treatment.; assay type: functional; conditions: Chlorocebus sabaeus, 48 h
Vero [24] = assay: Antiviral activity was determined against Junin virus in Vero cells by measuring concentration required to reduce virus induced cytopathogenicity by 50%.; assay type: functional, cell-based; conditions: Chlorocebus sabaeus
Vero [25] = assay: Antiviral activity was determined against Tacaribe virus in Vero cells by measuring concentration required to reduce virus induced cytopathogenicity by 50%.; assay type: functional, cell-based; conditions: Chlorocebus sabaeus

Sequence of Human immunodeficiency virus type 1 integrase (Q7ZJM1 whole entry): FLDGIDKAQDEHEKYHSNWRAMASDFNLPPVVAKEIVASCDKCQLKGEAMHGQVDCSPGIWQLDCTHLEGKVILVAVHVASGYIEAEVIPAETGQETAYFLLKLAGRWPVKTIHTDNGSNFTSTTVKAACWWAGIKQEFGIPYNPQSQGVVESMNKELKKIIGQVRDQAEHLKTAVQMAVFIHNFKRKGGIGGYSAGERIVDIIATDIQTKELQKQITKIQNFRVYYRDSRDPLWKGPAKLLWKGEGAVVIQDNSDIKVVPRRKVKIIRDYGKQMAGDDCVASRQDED

## CCCCCC=C(c1cc(Cl)c(O)c(C(=O)NO)c1)c1cc(Cl)c(O)c(C(=O)NO)c1
CCRF-CEM
  CC50: 36.2 µM
HEL [1]
  CC50: 20 µM
HEL [2]
  pIC50: < 5.30
HEL [3]
  pIC50: 5.30
HEL [4]
  pIC50: < 5.30
HEL [5]
  pIC50: 5.30
HEL [6]
  pIC50: < 5.30
HEL [7]
  pIC50: 5.30
HEL [8]
  pIC50: < 4.70
HeLa [9]
  CC50: 4 µM
HeLa [10]
  pIC50: < 5.40
[11]
  pIC50: 5.40
MOLT-4 [12]
  pIC50: 5.10
MOLT-4 [13]
  pIC50: 4.40
MT4 [14]
  CC50: > 40 µM
MT4 [15]
  pIC50: < 4.40
MT4 [16]
  pIC50: 4.66
MDCK [17]
  CC50: 4 µM
MDCK [18]
  pIC50: < 5.40
MDCK [19]
  pIC50: < 5.40
Homo sapiens [20]
  CC50: 148 µM
[21]
  pIC50: 4.24
Homo sapiens [22]
  pIC50: 3.95
Vero [23]
  CC50: 5 µM
Vero [24]
  pIC50: < 5.70
Vero [25]
  pIC50: < 5.70
